ChEMBL document CHEMBL4680065, “Pharmacophore-based screening of diamidine small molecule inhibitors for protein arginine methyltransferases” (RSC Med Chem, 2021)
Active and inactive are the calls of the source. The calls are words filed in the database; no cut-off is given here.

How the values were obtained:
[1] = target: Protein arginine N-methyltransferase 3 (Homo sapiens, UniProt O60678); assay: Inhibition of recombinant human His-tagged PRMT3 expressed in Escherichia coli BL21 (DE3) using biotin-labeled SMD1 as substrate incubated for 10 mins in presence of [3H]-SAM cofactor by scintillation proximity assay
Chain of Protein arginine N-methyltransferase 3 (O60678 whole entry): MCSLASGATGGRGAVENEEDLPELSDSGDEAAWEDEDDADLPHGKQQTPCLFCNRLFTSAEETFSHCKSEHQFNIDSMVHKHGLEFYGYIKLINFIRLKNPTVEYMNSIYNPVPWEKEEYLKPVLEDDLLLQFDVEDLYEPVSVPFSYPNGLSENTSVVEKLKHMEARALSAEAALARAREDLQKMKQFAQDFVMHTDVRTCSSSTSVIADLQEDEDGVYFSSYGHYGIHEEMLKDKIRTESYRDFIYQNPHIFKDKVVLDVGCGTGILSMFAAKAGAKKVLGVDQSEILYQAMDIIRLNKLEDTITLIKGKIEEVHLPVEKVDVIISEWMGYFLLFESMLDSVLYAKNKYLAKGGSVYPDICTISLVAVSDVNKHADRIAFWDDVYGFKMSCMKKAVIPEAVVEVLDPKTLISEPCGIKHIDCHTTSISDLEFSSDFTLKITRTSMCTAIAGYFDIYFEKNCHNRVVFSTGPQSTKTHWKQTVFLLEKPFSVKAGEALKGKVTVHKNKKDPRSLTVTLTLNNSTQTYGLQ
How it was run: (§1)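 The inhibitor was serially diluted and added to the enzyme, [3H]-SAM and substrate mixture, and methylated substrate was quantified by scintillation proximity assay. Reactions were held at initial rate, with yield under 10% and substrate near Km. PRMT3, PRMT8 and G9a were His-tagged human proteins, and PRMT7 was GST-tagged, all expressed in E. coli and affinity-purified.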

[2] = target: Protein arginine N-methyltransferase 8 (Homo sapiens, UniProt Q9NR22); assay: Inhibition of recombinant His-tagged human PRMT8 expressed in Escherichia coli BL21 (DE3) using biotin-labeled histone H4-20 peptide as substrate incubated for 8 mins in presence of [3H]-SAM cofactor by scintillation proximity assay; how it was run: as §1
Chain of Protein arginine N-methyltransferase 8 (Q9NR22 whole entry): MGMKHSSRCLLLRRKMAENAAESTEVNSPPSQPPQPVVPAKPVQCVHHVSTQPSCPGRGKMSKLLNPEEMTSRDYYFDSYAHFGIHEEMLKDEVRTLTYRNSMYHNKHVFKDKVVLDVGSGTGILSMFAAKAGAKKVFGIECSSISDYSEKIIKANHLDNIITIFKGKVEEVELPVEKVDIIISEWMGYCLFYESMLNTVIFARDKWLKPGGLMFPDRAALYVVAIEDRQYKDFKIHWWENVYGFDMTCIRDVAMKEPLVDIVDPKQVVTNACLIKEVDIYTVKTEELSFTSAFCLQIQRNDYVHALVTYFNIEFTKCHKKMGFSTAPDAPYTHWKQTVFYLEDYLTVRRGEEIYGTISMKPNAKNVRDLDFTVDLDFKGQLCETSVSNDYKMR

K562 = assay: Antiproliferative activity against human K562 cells assessed as inhibition of cell growth measured after 72 hrs by CellTiter-Glo assay; type: functional, cell-based; details: K562, 72 h
How it was run: (§2)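 Cells were cultured with the test agent, serially diluted, for 72 h. The control received the same amount of DMSO. Cell viability was then measured, and IC50 values were taken from sensitivity curves.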

HEL = assay: Antiproliferative activity against human HEL cells assessed as inhibition of cell growth measured after 72 hrs by CellTiter-Glo assay; type: functional, cell-based; how it was run: as §2
[3] = target: Protein arginine N-methyltransferase 1 (Homo sapiens, UniProt Q99873); assay: Non-competitive inhibition of recombinant His-tagged PRMT1 (unknown origin) expressed in Escherichia coli BL21 (DE3) using varying levels of biotin-labeled histone H4-20 as substrate
Chain of Protein arginine N-methyltransferase 1 (Q99873 whole entry, looked up): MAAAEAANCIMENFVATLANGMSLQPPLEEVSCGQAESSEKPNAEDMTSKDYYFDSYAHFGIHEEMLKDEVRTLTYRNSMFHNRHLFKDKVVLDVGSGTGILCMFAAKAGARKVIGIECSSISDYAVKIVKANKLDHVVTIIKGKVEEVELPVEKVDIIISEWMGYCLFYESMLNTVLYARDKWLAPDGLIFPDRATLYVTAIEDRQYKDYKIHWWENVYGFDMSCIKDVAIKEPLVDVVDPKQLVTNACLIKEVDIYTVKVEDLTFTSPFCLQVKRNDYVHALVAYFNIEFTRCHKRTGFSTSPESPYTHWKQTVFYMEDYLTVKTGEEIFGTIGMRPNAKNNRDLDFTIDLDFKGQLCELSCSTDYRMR
How it was run: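 His-tagged human PRMT1 was expressed in E. coli BL21(DE3) and Ni-affinity purified. IC50 was measured by SPA at varied SAM or biotinylated H4 peptide (0.3125–4.5 μM), with the other component fixed near its Km (0.5 μM); n = 2.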

[4] = target: T1, Histone-arginine methyltransferase CARM1 (Homo sapiens, UniProt Q86X55); assay: Inhibition of recombinant GST-tagged CARM1 (unknown origin) expressed in Escherichia coli using […] incubated for 120 mins in presence of [3H]-SAM cofactor by radioactive filter plate assay
T1 sequence (Q86X55 whole entry): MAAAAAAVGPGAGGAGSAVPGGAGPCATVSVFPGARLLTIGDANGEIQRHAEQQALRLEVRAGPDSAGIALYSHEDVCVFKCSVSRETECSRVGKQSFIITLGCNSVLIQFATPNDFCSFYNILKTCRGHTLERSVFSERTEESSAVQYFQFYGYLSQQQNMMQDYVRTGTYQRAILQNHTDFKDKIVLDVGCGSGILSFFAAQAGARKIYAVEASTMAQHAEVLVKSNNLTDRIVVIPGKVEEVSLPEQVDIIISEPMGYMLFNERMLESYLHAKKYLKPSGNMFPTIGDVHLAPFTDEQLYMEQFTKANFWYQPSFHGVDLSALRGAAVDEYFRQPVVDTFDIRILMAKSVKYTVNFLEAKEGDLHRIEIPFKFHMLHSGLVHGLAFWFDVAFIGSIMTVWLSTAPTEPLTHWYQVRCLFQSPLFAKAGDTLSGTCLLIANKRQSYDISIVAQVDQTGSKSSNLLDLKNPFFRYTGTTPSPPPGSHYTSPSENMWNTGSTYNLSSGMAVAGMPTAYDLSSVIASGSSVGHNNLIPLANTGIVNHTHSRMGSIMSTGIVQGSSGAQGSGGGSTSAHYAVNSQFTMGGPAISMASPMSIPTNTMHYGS

[5] = target: T2, Protein arginine N-methyltransferase 7 (Homo sapiens, UniProt Q9NVM4); assay: Inhibition of recombinant GST-tagged PRMT7 (unknown origin) expressed in Escherichia coli using biotin-labeled SMD1 as substrate incubated for 120 mins in presence of [3H]-SAM cofactor by scintillation proximity assay; how it was run: as §1
T2 sequence (Q9NVM4 whole entry): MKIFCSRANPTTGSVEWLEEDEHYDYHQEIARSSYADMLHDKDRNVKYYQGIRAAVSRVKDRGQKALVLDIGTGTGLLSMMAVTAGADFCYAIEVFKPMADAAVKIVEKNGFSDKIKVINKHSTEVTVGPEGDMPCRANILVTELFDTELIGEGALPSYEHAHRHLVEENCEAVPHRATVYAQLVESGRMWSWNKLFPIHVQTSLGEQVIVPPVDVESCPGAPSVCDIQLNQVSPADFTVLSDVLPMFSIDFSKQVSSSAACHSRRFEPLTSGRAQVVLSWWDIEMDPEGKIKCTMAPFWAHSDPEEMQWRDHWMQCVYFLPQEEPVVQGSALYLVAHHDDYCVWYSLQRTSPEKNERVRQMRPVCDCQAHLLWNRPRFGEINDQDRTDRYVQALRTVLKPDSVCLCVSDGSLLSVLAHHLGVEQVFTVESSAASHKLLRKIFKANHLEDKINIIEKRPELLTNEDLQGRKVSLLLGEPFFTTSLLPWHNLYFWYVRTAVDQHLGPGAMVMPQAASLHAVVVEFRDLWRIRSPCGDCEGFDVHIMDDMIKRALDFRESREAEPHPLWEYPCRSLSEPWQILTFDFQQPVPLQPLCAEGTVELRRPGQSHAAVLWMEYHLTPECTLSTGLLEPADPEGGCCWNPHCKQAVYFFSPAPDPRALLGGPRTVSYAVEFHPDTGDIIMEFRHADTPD

## N=C(N)c1ccc(Nc2ccc(-c3cc4ccc(C(=N)N)cc4[nH]3)cc2)cc1
[1]
  IC50: 3.4 µM
[2]
  IC50: 8.2 µM
K562
  IC50: 1.08 µM
HEL
  IC50: 2.27 µM
[3]
  inhibition: Active
[4]
  IC50: 27.6 µM
[5]
  IC50: 23.6 µM
